Source: PubChem
Insulin prom up: MIN6 insulin promoter up-regulation; MIN6 insulin promoter-GFP reporter, high-content imaging; hits give high values; z-score at 5 µM; 190,000 compounds, 0.3% hits;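 active = z-score above 3 at 5 µM with at least 500 cells counted in the well; inconclusive = wells under 500 cells, flagged as cytotoxic or low count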
Cl transport mod: KCC2 (human) Cl- transport modulation. KCC2 cells, thallium flux FluoZin-2 fluorescence. B-score of Tl+ flux slope (higher = more flux/activation; lower = inhibition) at 10 µM. 190,000 compounds, 2.2% hits. AID 1456;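 active = thallium flux slope and its plate-corrected score both differing from the plate sample mean at a set confidence after two filtering rounds, in either direction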;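 also: slope of fluorescence scaled to starting intensity during 10 to 20 s after thallium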
Autophagy HCS: modulators of autophagy; MEF GFP-LC3 puncta imaging; test concentration mostly 10 µM; calls only at 10 µM (by protocol); 190,000 compounds, 0.98% hits; AID 463193;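 active = percentage of spot-positive cells more than 3 SD above its plate mean, without a fluorescence outlier flag or 80% toxicity; inconclusive = no clear call, values can overlap the other calls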;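 also: spot-positive cell cutoff set from DMSO-treated cells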
SKKanGAS inh: SKKanGAS growth inhibition | S. pyogenes SKKanGAS, kanamycin growth, BacTiter-Glo, 6 h | AID 1662 | inhibition, % at 7.5 µM | 300,000 compounds, 1.3% hits;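 active = mean replicate score, as percent of positive control median, at least 50; inconclusive = mean below 50 but one replicate at or above 50; inactive = mean and every replicate below 50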;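 also: strain carries kanamycin resistance gene driven by streptokinase promoter and grows in 40 µg/ml kanamycin; loss of luminescence reflects streptokinase promoter inhibition or plain growth inhibition; 0% = median of DMSO wells and 100% = positive control at its reference dose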
Rad51 HR inh: Rad51 (human) homologous recombination inhibition; inhibition, % at 10 µM; 200,000 compounds, 0.085% hits; hRad51 DNA strand exchange, fluorescence dequenching;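 active = inhibition above 40% at the single screening dose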;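 also: 0% = DMSO control wells and 100% = blanks with heterologous ssDNA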
Target sequence (Q06609 whole entry, looked up): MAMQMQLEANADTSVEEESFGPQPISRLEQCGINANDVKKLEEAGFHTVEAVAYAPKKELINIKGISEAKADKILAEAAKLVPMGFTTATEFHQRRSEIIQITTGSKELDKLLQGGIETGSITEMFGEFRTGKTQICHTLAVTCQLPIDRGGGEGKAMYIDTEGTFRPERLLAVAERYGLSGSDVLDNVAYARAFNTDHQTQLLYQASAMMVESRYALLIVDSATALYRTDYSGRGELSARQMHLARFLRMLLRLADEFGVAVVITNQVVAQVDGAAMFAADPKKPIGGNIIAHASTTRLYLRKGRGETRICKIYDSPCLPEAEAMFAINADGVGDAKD
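Test system: preformed human Rad51 ssDNA filaments. Compound dosing: single dose, 10 µM final compound. Incubation: filaments 15 min 37 °C, then compound 30 min. Technique: FRET fluorescence dequenching, excitation 485 nm, emission 520 nm. Read-out basis: percent inhibition from fluorescence, normalised to plate control and blank means. Benchmarks: plate controls and plate blanks.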
WT yeast gro inh: growth inhibition of WT yeast, mitochondrial fusion screen; 190,000 compounds, 2.1% hits; inhibition, % at 10 µM; mitochondrial fusion phenotypic screen, WT strain; in the data active = inhibition above about 58%; tested in S. cerevisiae
Active calls of the source: *; i = inactive; u = inconclusive; x = no result shown; + = active, no number. An excerpt weighted towards active compounds, which were near 4.2% of everything screened.

SMILES	Insulin prom up	Cl transport mod	Autophagy HCS	SKKanGAS inh	Rad51 HR inh	WT yeast gro inh
COc1cc(C2=NC(CO)(CO)CO2)cc(OC)c1OC	0.04	0.14	i	-3	-6	-17
Fc1ccc(CNC(=S)Nc2cccc(C(F)(F)F)c2)cc1	0.26	0.051	i	5	6	58*
O=C(COC(=O)c1c2c(nc3ccccc13)CCN(Cc1ccccc1)C2)Nc1c(F)cccc1F	-0.45	0.057	u	15	-4	-6
Cc1ccc2[nH]c(C(=O)N3CCN(C(c4ccccc4)c4ccccc4)CC3)cc2c1	x	x	x	5	x	x
CC(=O)c1ccc(N2CCN(C(=O)c3cccc(Oc4ccccc4)c3)CC2)cc1	-0.4	-4	+	14	-9	41
Cc1ccc(NC(=O)CCn2cccc2)cc1Cl	3.2*	x	i	-6	-1	-7
CCCCn1c(N)c(N(CCOC)C(=O)COC(=O)c2cc(CCC)c(C)s2)c(=O)[nH]c1=O	x	x	x	-3	x	x
CCOC(=O)c1cc(N)cc([N+](=O)[O-])c1	0.15	1	i	3	1	-4
COc1ccc(/C=N/NC(N)=S)cc1OC(=O)c1cccc2ccccc12	x	x	i	12	-4	61*
NC(=O)c1c(NC(=O)C2COc3ccccc3O2)sc2c1CCN(Cc1ccccc1)C2 (stereo not drawn)	-0.74	-0.025	+	23	-9	-5
CC(=O)N1N=C(c2cccc(Cl)c2)OC1c1cccc([N+](=O)[O-])c1 (stereo not drawn)	x	-0.52	i	5	-3	23
Cc1cc(N2CCCC2)ccc1/C=C1\NC(=S)N(C)C1=O	x	x	+	1	0	35
O=S(=O)(Nc1cc2nc3ccccc3nc2n1Cc1ccccc1)c1ccc(Cl)cc1	x	i	+	48	-55	-5
Cc1cc(N/N=C/c2ccc(F)cc2)nc(-n2nc(C)cc2C)n1	-1.6	-0.05	x	47	x	x
C[C@@]12CCC=C[C@H]1[C@H](c1ccc3ccccc3c1)N(Cc1ccccc1)C2=O	x	-0.064	x	69*	7	x
CCc1ccc2oc(C(=O)NCC(c3ccc(OC)cc3)N3CCCCC3)c(C)c2c1 (stereo not drawn)	x	x	x	-5	x	x
c1ccc(CCC2CCCCN2Cc2cn[nH]c2-c2cc3ccccc3o2)nc1 (stereo not drawn)	-0.02	x	i	-7	3	6
O=C1c2cccnc2C(=O)N1CNc1ccc(Cl)cc1	-0.09	-0.21	i	4	-5	4
CCOC(=O)c1c(-c2ccc(C)o2)csc1NC(=S)NC(=O)c1cccs1	-0.97	6.3*	i	61*	2	20
CC(C)c1ccccc1NC(=S)NC1CCCCC1	-1.4	-0.37	i	7	2	71*
CC(C)CSC1=NSC2=NC(=O)/C(=C\c3ccccc3)C(=N)N12	0.24	139*	i	36	-23	8
Nn1c(SCC(=O)Nc2ccccc2F)nnc1-c1cccnc1	0.14	-0.86	i	2	5	11
COc1ccc(C(=O)Oc2cc(/C=N/NC(N)=S)ccc2OC)cc1	-0.01	0.0049	i	16	7	55
COC(=O)c1ccc(CSc2n[nH]c(=S)s2)o1	0.39	-2.3	i	63*	-1	-3
Cc1ccc2cccc(NS(=O)(=O)c3ccccc3)c2n1	x	x	x	55*	x	x
SMILES	Insulin prom up	Cl transport mod	Autophagy HCS	SKKanGAS inh	Rad51 HR inh	WT yeast gro inh
Cc1cc(C)nc(NC(=S)NC(=O)c2ccccc2F)n1	x	x	x	-3	x	x
O=C(OC(C(=O)Nc1cccc(C(F)(F)F)c1)c1ccccc1)C1CCCCC1 (stereo not drawn)	0.2	0.51	i	x	-6	62*
C/C(=N\Nc1ccccn1)c1ccc(N2CCOCC2)cc1	0.06	-0.39	i	2	0	2
CCOC(=O)NC(=O)/C(C#N)=C(/C)N(C)C	0.16	-0.13	i	-2	19	-3
CC(C)C(c1nnnn1C1CCCC1)N(C)C1CCCCC1 (stereo not drawn)	-0.04	x	i	6	2	-2
CSCC[C@H](NC(=O)Cc1ccc(Cl)cc1)C(=O)N1CCC2(CC1)NCCc1[nH]cnc12	x	x	x	-5	x	x
CCOC(=O)C1=C(NC(=S)NC(=O)c2ccccc2)c2ccccc2CC1C(C)C (stereo not drawn)	-0.8	x	i	20	3	78*
CCCCC1=CC2=C(c3ccco3)C(=O)C(C)(OC(=O)c3ccc(OC)cc3)C(=O)C2=CN1Cc1ccc(OC)cc1 (stereo not drawn)	-0.32	0.41	x	6	5	x
O=c1cc(C(Cl)(Cl)Cl)oc2c1ccc1ccccc12	-3.8	0.28	+	9	-3	78*
COc1ccc(-c2nsc3c(N4CCCCC4C)ncnc23)cc1 (stereo not drawn)	-1.6	x	i	32	-7	75*
CCCCNC(=O)N1CCN(Cc2cccc(F)c2)CC1	0.45	-0.077	i	6	4	2
COC(=O)c1cc(S(=O)(=O)Nc2cccc(-c3cnco3)c2)oc1C	x	x	x	12	x	x
CN(C)c1ccc(C(=O)N/N=C/c2cc(Br)cc(Br)c2O)cc1	4.7*	0.7	x	35	15	x
CCOC(=S)SCC(=O)Nc1nc(-c2ccc(Br)cc2)cs1	-1.2	-0.47	i	10	x	74*
COc1cc(/C=C/C(=O)OC2CC3CCC2(C)C3(C)C)ccc1O (stereo not drawn)	-0.94	-0.032	x	61*	-5	x
CCOc1cc(C)c(S(=O)(=O)Nc2ccc3cn[nH]c3c2)cc1C	4.2*	x	i	-7	6	18
COc1ccc(C2CN=NC2C(=O)c2ccccc2)cc1 (stereo not drawn)	-0.51	-1.4	x	x	-5	x
CN(C)c1ccc(N=Nc2ccccc2C(=O)OCC(=O)NC2CCCC2)cc1	-0.31	-1.3	i	-6	-1	42
CCOC(=O)Cn1nc(NC(=O)COc2ccc(F)cc2)cc1C	x	x	x	-5	x	x
CN(c1ccccc1)C1CCCCC1NS(=O)(=O)c1ccc(Cl)cc1 (stereo not drawn)	-0.32	1	i	11	x	65*
CCNC(=S)N/N=C/c1c(Cl)cccc1Cl	-0.19	9.3*	i	-9	15	24
O=C(Nc1ccc([N+](=O)[O-])cc1)Nc1nc(-c2ccc(Cl)s2)cs1	-0.66	0.45	i	79*	-76	87*
Cc1c(NC(=O)C(C)OC(=O)/C=C/c2ccc(OC(F)F)cc2)c(=O)n(-c2ccccc2)n1C (stereo not drawn)	x	x	x	-3	x	x
O=c1cc(CSc2nnnn2-c2ccccc2)nc2sccn12	-0.21	-0.013	i	-2	5	-18
COc1ccc(-c2csc(NC(=O)C3COc4ccccc4O3)n2)cc1OC (stereo not drawn)	0.19	-1.4	i	11	3	65*
O=C(CNc1cccc2ccccc12)N/N=C/c1ccc([N+](=O)[O-])o1	-0.87	-0.19	i	131*	-11	44
Cn1c(-c2c(N)n(CCc3ccccc3)c3nc4ccccc4nc23)nc2ccccc21	1.7	0.14	+	104*	-6	50
CCOc1ccc(Nc2cc(C)nc(-n3nc(C)cc3C)n2)cc1	-0.92	x	i	87*	13	68
